Source: ChEMBL document CHEMBL1944523, “Benzimidazolones: a new class of selective peroxisome proliferator-activated receptor γ (PPARγ) modulators” (J Med Chem, 2011)

How the values were obtained:
[1] = biological target: T1, Peroxisome proliferator-activated receptor delta (Homo sapiens, UniProt Q03181); assay: Binding affinity to PPARdelta by scintillation proximity assay
T1 sequence (Q03181 whole entry): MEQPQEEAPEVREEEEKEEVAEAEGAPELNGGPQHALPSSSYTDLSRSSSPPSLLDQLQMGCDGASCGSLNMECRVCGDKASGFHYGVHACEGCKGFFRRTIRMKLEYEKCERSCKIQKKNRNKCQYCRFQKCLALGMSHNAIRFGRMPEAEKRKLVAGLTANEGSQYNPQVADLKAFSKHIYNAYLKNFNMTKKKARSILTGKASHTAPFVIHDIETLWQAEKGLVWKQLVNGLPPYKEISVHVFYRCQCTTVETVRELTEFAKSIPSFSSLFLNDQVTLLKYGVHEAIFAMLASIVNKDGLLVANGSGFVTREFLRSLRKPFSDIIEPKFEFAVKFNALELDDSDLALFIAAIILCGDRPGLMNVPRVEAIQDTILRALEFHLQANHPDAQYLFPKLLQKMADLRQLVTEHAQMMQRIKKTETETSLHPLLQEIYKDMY
Summary of the method: (§1)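 Scintillation proximity binding assay on PPAR receptors giving IC50; mean of three determinations.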

[2] = biological target: T2, Peroxisome proliferator-activated receptor gamma (Homo sapiens, UniProt P37231); assay: Agonist activity at human PPARgamma expressed in COS-1 cells co-expressing with Gal4 by transactivation assay; assay type: functional, cell-based
T2 sequence (P37231 whole entry): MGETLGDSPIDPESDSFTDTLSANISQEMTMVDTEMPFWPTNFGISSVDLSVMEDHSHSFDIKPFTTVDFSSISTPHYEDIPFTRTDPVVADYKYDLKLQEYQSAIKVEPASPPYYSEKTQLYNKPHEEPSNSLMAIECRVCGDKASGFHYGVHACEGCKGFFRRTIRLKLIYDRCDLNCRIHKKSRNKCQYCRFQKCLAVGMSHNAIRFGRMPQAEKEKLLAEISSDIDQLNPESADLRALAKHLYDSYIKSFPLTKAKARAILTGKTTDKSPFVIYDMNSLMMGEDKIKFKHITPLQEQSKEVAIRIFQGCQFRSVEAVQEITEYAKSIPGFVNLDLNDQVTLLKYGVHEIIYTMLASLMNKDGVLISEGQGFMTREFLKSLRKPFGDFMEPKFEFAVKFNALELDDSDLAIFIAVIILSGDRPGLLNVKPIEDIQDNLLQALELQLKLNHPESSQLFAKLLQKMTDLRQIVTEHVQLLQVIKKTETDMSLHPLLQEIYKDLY
Summary of the method: (§2)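 GAL4-PPAR chimeric receptor transactivation in transiently co-transfected COS-1 cells with a GAL4-responsive reporter; potency as EC50 and maximum activation expressed relative to rosiglitazone; triplicate, mean reported.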

[3] = biological target: T2, Peroxisome proliferator-activated receptor gamma; assay: Binding affinity to human PPARgamma by scintillation proximity assay; summary of the method: as §1
[4] = biological target: T3, Peroxisome proliferator-activated receptor alpha (Homo sapiens, UniProt Q07869); assay: Binding affinity to human PPARalpha expressed in COS-1 by scintillation proximity assay; summary of the method: as §1
T3 sequence (Q07869 whole entry): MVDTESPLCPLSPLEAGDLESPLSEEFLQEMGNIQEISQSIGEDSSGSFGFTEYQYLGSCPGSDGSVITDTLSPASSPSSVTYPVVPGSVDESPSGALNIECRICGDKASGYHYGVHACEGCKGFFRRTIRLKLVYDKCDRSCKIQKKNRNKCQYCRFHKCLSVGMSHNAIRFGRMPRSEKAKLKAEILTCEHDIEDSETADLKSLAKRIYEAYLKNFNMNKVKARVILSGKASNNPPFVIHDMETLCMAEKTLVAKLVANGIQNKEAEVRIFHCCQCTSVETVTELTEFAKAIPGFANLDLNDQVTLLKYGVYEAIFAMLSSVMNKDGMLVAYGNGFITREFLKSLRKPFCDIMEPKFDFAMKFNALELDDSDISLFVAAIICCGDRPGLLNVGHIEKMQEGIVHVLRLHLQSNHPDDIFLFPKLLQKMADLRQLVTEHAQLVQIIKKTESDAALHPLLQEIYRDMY

[5] = biological target: T4, Peroxisome proliferator-activated receptor gamma (Homo sapiens) (UniProt P37231); assay: Agonist activity at human PPARgamma expressed in COS-1 cells co-expressing with Gal4 by transactivation assay relative to rosiglitazone; assay type: functional, cell-based; summary of the method: as §2
T4 sequence (whole entry): T2 sequence (P37231 whole entry)

[6] = biological target: T2, Peroxisome proliferator-activated receptor gamma; assay: Partial agonist activity at human PPARgamma LBD assessed as activation of PBP by HTRF assay; assay type: functional
[7] = biological target: T2, Peroxisome proliferator-activated receptor gamma; assay: Partial agonist activity at human PPARgamma LBD assessed as activation of PGC1 by HTRF assay; assay type: functional
[8] = biological target: T2, Peroxisome proliferator-activated receptor gamma; assay: Partial agonist activity at human PPARgamma LBD assessed as activation of Src-1 by HTRF assay; assay type: functional
[9] = biological target: T2, Peroxisome proliferator-activated receptor gamma; assay: Partial agonist activity at human PPARgamma LBD assessed as activation of CBP1-453 by HTRF assay; assay type: functional
[10] = Half life in rat at 0.5 mg/kg, iv and 2 mg/kg, po by LC-MS/MS analysis; assay type: ADME, organism-based; conditions: in vivo
Summary of the method: (§3)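 Rat pharmacokinetics: 2 mpk oral in 5% methylcellulose, 0.5 mpk iv in ethanol/PEG400/water (1/4/5). Blood sampled at set intervals; plasma acidified with 0.5 M formate buffer pH 3.0, acetonitrile-precipitated, quantified by LC−MS−MS against spiked control-plasma calibration curves.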

Rattus norvegicus [11] = assay: Plasma clearance in rat at 0.5 mg/kg, iv and 2 mg/kg, po by LC-MS/MS analysis; assay type: ADME, organism-based; conditions: in vivo; summary of the method: as §3
Rattus norvegicus [12] = assay: Dose normalized AUC in rat at 2 mg/kg, po by LC-MS/MS analysis; assay type: ADME, organism-based; set-up: dose 2 mg/kg, route oral; conditions: in vivo; summary of the method: as §3
Mus musculus = assay: Antidiabetic activity in db/db C57BLKS/J-m +/+ Leprdb mouse assessed as reduction of glucose level at 30 mg/kg, po qd for 10 days measured on 11 relative to control; assay type: functional; set-up: scale not given: the % may be the effect or the level left
Summary of the method: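 Male db/db (C57BLKS/J-m +/+Leprdb) mice, 12−13 weeks old, seven per group, chow and water freely available; once-daily oral gavage in 0.25% methylcellulose vehicle for 11 days. Tail blood drawn just before next dose on days 0, 4, 7 and 11 for plasma glucose. Value is percent correction versus vehicle control; mean of n = 7; rosiglitazone 10 mpk positive control.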

[13] = Oral bioavailability in rat at 2 mg/kg by LC-MS/MS analysis; assay type: ADME, organism-based; conditions: in vivo; summary of the method: as §3

Row | SMILES | IC50 [1] | EC50 [2] | IC50 [3] | IC50 [4] | Emax [5] | EC50 [6] | EC50 [7] | EC50 [8] | EC50 [9] | half-life [10] | clearance (Rattus norvegicus [11]) | AUC/dose (Rattus norvegicus [12]) | Activity (Mus musculus) | bioavailability [13]
1 | COc1ccc2c(-n3c(=O)n(Cc4ccc(Cl)c(O[C@H](C)C(=O)O)c4)c4ccc(OC(F)(F)F)cc43)noc2c1 | > 50000 nM | 13.2 nM | 4.1 nM | > 50000 nM | 31% |  |  |  |  |  |  |  |  | 
2 | C[C@@H](Oc1cc(Cn2c(=O)n(-c3noc4cc(Cl)ccc34)c3ccc(C(F)(F)F)cc32)ccc1Cl)C(=O)O | > 50000 nM | 200 nM | 68 nM | > 50000 nM | 32% | > 50000 nM | 3240 nM | > 50000 nM | > 50000 nM |  |  |  |  | 
3 | CN(CCOc1ccc(C[C@H](OCC(F)(F)F)C(=O)O)cc1)c1nc2ccccc2o1 |  |  |  |  |  | 1 nM | 1 nM | 2 nM | 1 nM |  |  |  |  | 
4 | Cc1cccc2c(-n3c(=O)n(Cc4ccc(Cl)c(O[C@H](C)C(=O)O)c4)c4cc(C(F)(F)F)ccc43)noc12 | > 50000 nM | 4.1 nM | 9.2 nM | > 50000 nM | 25% |  |  |  |  |  |  |  |  | 
5 | C[C@@H](Oc1cc(Cn2c(=O)n(-c3nc4ccc(Cl)cc4s3)c3ccc(C(F)(F)F)cc32)ccc1Cl)C(=O)O | > 50000 nM |  | 1370 nM | > 50000 nM |  |  |  |  |  |  |  |  |  | 
6 | COc1ccc2c(-n3c(=O)n(Cc4cc(O[C@H](C)C(=O)O)ccc4Cl)c4ccccc43)noc2c1 | > 50000 nM | 51.1 nM | 13.7 nM | > 50000 nM | 50% | 11 nM | 8 nM | > 50000 nM | 11 nM | 6.9 h | 7.3 mL/min/kg | 5 µM·kg·h/mg | 30% | 97%
7 | CC[C@@H](Oc1cccc(Cn2c(=O)n(-c3noc4cc(OC)ccc34)c3ccc(C(F)(F)F)cc32)c1)C(=O)O | > 50000 nM |  | 3660 nM | > 50000 nM |  |  |  |  |  |  |  |  |  | 
8 | COc1ccc2c(-n3c(=O)n(Cc4cc(O[C@H](C)C(=O)O)ccc4Cl)c4cc(C(F)(F)F)ccc43)noc2c1 | > 50000 nM | 102 nM | 9.1 nM | > 50000 nM | 26% |  |  |  |  |  |  |  |  | 
9 | COc1ccc2c(-n3c(=O)n(Cc4ccc(Cl)c(O[C@H](C)C(=O)O)c4)c4ccc(C(F)(F)F)cc43)noc2c1 | > 50000 nM | 83 nM | 2.3 nM | > 50000 nM | 43% |  |  |  |  |  |  |  |  | 
10 | Cc1c(C(=O)c2ccc(Cl)cc2)c2ccc(OC(F)(F)F)cc2n1Cc1cccc(O[C@@H](C(=O)O)C(C)C)c1 |  |  |  |  |  | 6 nM | 5 nM | 9 nM | 7 nM |  |  |  |  | 
11 | Cc1c(C(=O)c2ccc(Cl)cc2)c2ccc(OC(F)(F)F)cc2n1Cc1cccc(O[C@H](C)C(=O)O)c1 |  |  |  |  |  | 5 nM | 5 nM | > 50000 nM | 6 nM |  |  |  |  | 
12 | C[C@@H](Oc1cc(Cn2c(=O)n(Cc3ccc(Cl)cc3)c3ccc(C(F)(F)F)cc32)ccc1Cl)C(=O)O | > 50000 nM | 3000 nM | 4800 nM | > 50000 nM | 17% |  |  |  |  |  |  |  |  | 
13 | COc1ccc2c(-n3c(=O)n(Cc4cccc(O[C@H](C)C(=O)O)c4)c4cc(C(F)(F)F)ccc43)noc2c1 | > 50000 nM |  | 924 nM | > 50000 nM |  |  |  |  |  |  |  |  |  | 
